Assay outcomes deposited in PubChem by Johns Hopkins Ion Channel Center.
KCNK3 inh: human KCNK3 channel inhibition, primary screen | B-score at 10 µM | AID 602410 | actives 0.84% (n = 340,000) | CHO-KCNK3 thallium flux, FluxOR fluorescence; stronger effect = lower value;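 active means B-score under library mean minus 4 SD, starting fluorescence ratio at most library mean plus 5 SD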;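 further: more negative B-score means stronger inhibition of thallium flux through KCNK3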
hERG rescue: shields human hERG channel from block by proarrhythmic agents; actives 0.51% (n = 310,000); Q12809; CHO-hERG, FluxOR thallium flux, dofetilide IC70 present; activation (rescue from dofetilide block), less the hit threshold, % at 10 µM;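 active means activation above the mean of controls blocked by dofetilide plus 5 SD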;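 further: thallium influx through hERG after potassium depolarization seen as dye fluorescence rise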
Target sequence (Q12809 whole entry, looked up): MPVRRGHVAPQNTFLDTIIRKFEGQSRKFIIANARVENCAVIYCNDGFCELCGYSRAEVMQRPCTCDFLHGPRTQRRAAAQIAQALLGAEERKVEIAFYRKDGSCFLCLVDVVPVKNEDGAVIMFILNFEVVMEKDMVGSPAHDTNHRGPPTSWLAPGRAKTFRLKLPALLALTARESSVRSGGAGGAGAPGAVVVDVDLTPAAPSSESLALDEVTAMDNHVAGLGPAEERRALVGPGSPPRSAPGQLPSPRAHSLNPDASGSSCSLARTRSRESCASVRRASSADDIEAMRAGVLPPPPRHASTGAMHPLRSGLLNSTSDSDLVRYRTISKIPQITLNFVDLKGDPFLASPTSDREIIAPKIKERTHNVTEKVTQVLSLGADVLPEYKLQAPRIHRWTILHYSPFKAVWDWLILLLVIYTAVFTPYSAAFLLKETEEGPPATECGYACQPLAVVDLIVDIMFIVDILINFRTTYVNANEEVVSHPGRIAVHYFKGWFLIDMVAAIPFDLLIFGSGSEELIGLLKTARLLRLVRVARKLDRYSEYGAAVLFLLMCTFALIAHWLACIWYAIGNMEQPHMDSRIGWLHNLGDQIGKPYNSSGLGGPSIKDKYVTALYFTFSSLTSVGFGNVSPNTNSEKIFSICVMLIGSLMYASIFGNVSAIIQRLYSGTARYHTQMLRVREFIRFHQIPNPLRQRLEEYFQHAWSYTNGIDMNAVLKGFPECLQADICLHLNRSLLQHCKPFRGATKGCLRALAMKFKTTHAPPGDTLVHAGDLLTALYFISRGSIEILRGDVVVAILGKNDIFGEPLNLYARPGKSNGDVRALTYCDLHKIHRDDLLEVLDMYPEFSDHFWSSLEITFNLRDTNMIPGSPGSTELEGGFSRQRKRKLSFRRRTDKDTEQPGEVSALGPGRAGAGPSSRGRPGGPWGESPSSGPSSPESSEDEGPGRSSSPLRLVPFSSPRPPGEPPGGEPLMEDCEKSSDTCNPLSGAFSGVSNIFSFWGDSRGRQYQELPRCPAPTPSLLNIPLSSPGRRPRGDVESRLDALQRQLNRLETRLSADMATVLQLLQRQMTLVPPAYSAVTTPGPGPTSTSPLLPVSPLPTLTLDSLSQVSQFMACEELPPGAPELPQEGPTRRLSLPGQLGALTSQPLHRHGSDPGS
KCNK9 inh: blocks the human KCNK9 two-pore domain potassium channel; AID 488922; B-score at 10 µM; Q9NPC2; actives 1.2% (n = 310,000); HEK293 KCNK9, FluxOR thallium flux fluorescence; stronger effect = lower value;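 active means ratio B-score over 3 SD below the library mean, with starting fluorescence within 5 SD of its mean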;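 further: negative B-score means less thallium flux so channel inhibition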
KCNQ1 inh: blocks the human KCNQ1 potassium channel; P51787; CHO-K1 KCNQ1, FluxOR thallium flux fluorescence; stronger effect = higher value; B-score at 10 µM; actives 1.3% (n = 310,000); AID 2642;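 active means compounds whose thallium flux B-score, printed positive for inhibition, exceeds three library SD while starting fluorescence stays within three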;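 further: channel opened by potassium depolarization with thallium stimulus after 20 min compound exposure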
KCNQ1 act: human KCNQ1 channel potentiation or activation; P51787; CHO-K1 KCNQ1, thallium flux FluxOR fluorescence; stronger effect = higher value; B-score at 10 µM; actives 0.35% (n = 310,000); AID 2648;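 active means fluorescence ratio B-score, a plate-corrected score, at least three library SD, with initial intensity B-score within 5 SD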
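assay system = CHO-K1 cells stably expressing KCNQ1 | medium = assay buffer, equal DMSO in all wells | timing = 37 °C overnight plating, 90-min dark dye load, 20-min compound pretreatment | measured by = kinetic FluxOR thallium fluorescence, 10-s 1-Hz baseline, 110-s post-stimulus read | measure = fluorescence change relative to baseline, converted to B score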
Kir21 block: Kir2.1 (mouse) channel inhibition | actives 0.85% (n = 310,000) | HEK293-Kir2.1, FluxOR thallium flux fluorescence; stronger effect = lower value | AID 1672 | B-score at 10 µM | P35561;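 active means fluorescence ratio B-score at or below minus 3 SD of library scores, with starting-brightness B-score within 2 SD, cut at about -4.2 in these data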;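 further: channel flux triggered by added potassium and thallium sulfate stimulus; B-score of peak minus minimum fluorescence over baseline after thallium stimulus; more negative B-score means stronger Kir2.1 block with less thallium influx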
KCNK9 block conf: human KCNK9 inhibitor confirmation; shares compounds with KCNK9 inh; HEK293 KCNK9 cells, FluxOR thallium flux fluorescence; inhibition, % at 10 µM; actives 43% (n = 4,900); AID 492992;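 active means thallium signal inhibited by more than 5 SD of the compound-free buffer control wells, on both duplicate plates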;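 further: 0% = assay buffer control wells without compound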
Kir21 sel: mouse Kir2.1 off-target activity of KCNK9 modulators | shares compounds with KCNK9 inh | Kir2.1 cells, FluxOR thallium flux fluorescence | inhibition, % at 10 µM | actives 4% (n = 4,900) | AID 492993;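 active means thallium signal drop more than 5 SD beyond the mean of the no-compound control wells, seen in both duplicate plates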;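 further: signal is fluorescence rise after thallium addition divided by baseline fluorescence; plate controls were assay buffer only for no effect and full block by chlorpromazine control for full effect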
KCNK9 uninduced: non-induced cell nonspecific activity of KCNK9 modulators. actives 40% (n = 4,900). non-induced KCNK9-HEK293, FluxOR thallium flux. shares compounds with KCNK9 inh. inhibition, % at 10 µM;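 active means thallium signal drop beyond 5 SD of the untreated control mean, on both duplicate plates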;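 further: plate controls were buffer only IC0 wells for no effect and SID17386958 at its maximal inhibitory level for full effect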
* hit, by the source's call. Shown are actives, neighbours in structure and some others; about 3.8% of the full set was active somewhere.

How did CCC(C)(C)c1ccc(OCCCC[n+]2cccc(C)c2)c(C(C)(C)CC)c1 do in these assays?
KCNK3 inh: inactive; hERG rescue: -29.3; KCNK9 inh: -9.37*; KCNQ1 inh: 10*; KCNQ1 act: inactive; Kir21 block: -6.38*; KCNK9 block conf: 38.5%*; Kir21 sel: 66.5%*; KCNK9 uninduced: 27.5%*

How did COc1ccc2c(c1)-c1c(sn(-c3ccc(OC)c(OC)c3)c1=S)C(C)(C)N2 do in these assays?
KCNK3 inh: inactive; hERG rescue: -3.9; KCNK9 inh: inactive; KCNQ1 inh: inactive; KCNQ1 act: inactive; Kir21 block: 1.67; KCNK9 block conf: inactive; Kir21 sel: inactive; KCNK9 uninduced: inactive

Results for CCN(CC)c1ccc(/C=c2\sc3nnc(-c4ccccc4Cl)n3c2=O)cc1 ?
KCNK3 inh: inactive; hERG rescue: 9.3*; KCNK9 inh: -11.2*; KCNQ1 inh: 7*; KCNQ1 act: inactive; Kir21 block: 0.17; KCNK9 block conf: 43.5%*; Kir21 sel: inactive; KCNK9 uninduced: inactive

How did COc1ccc(C(=O)N/N=C/c2ccc3cccc(OCc4ccccc4)c3n2)cc1 do in these assays?
KCNK3 inh: inactive; hERG rescue: -3.2; KCNK9 inh: inactive; KCNQ1 inh: inactive; KCNQ1 act: inactive; Kir21 block: 0.23

How did O=S(=O)(O)c1ccc(Cl)c(Cl)c1 do in these assays?
KCNK3 inh: inactive

Results for Cc1nn(-c2ccccc2)c2c1c(C)c(CCC(=O)N1CCOCC1)c(=O)n2C ?
KCNK3 inh: inactive; hERG rescue: -17.2; KCNK9 inh: inactive; KCNQ1 inh: inactive; KCNQ1 act: inactive; Kir21 block: -1.45; KCNK9 block conf: inactive; Kir21 sel: inactive; KCNK9 uninduced: inactive

Results for O=C(NNC(=O)c1ccc2ccccc2c1)c1cccc(Cl)c1 ?
KCNK3 inh: inactive

Results for COc1ccc(S(=O)(=O)Nc2ccc3c(c2)C(=O)N([C@H](C)CO)C[C@H](C)[C@@H](CN(C)C(=O)Nc2ccc(C(F)(F)F)cc2)O3)cc1 ?
KCNK3 inh: inactive

What do the screens show for `Cc1ccc(NC(=S)NNC(=O)c2cccc([N+](=O)[O-])c2)cc1Cl`?
KCNK3 inh: inactive; hERG rescue: -14.4; KCNK9 inh: inactive; KCNQ1 inh: 8*; KCNQ1 act: inactive; Kir21 block: 0.79; KCNK9 block conf: inactive; Kir21 sel: inactive; KCNK9 uninduced: inactive

What do the screens show for `O=C(Cc1cn(Cc2cccc(Cl)c2)c2ccccc12)N1CCCCCC1`?
KCNK3 inh: inactive; hERG rescue: -10.8; KCNK9 inh: -10.7*; KCNQ1 inh: inactive; KCNQ1 act: inactive; Kir21 block: 2.22; KCNK9 block conf: 53.5%*; Kir21 sel: 35.5%*; KCNK9 uninduced: 38.0%*

What do the screens show for `COc1ccc2nc(SCC(=O)N(C)CC(=O)Nc3ccc(F)cc3)[nH]c2c1`?
KCNK3 inh: inactive; hERG rescue: -4.8; KCNK9 inh: inactive; KCNQ1 inh: inactive; KCNQ1 act: inactive; Kir21 block: 0.2

What do the screens show for `COc1ccc(S(=O)(=O)N2CCCCC2)cc1NC(=O)c1ccc(CS(C)(=O)=O)cc1`?
KCNK3 inh: inactive
